According to ChEMBL document CHEMBL1144153, “Conjugates of the fungal cytotoxin illudin M with improved tumour specificity” (Bioorg Med Chem, 2008):
The source made the active and inactive calls. The calls are words filed in the database; no cut-off is given here.

Experiments:
HT-29 [1] = assay: Induction of apoptosis in human HT-29 cells assessed as sub-diploid DNA content at 1 uM after 96 hrs by FACS relative to control; assay type: functional
Method in brief: (§1)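 Panc-1 and HT-29 cells (RPMI-1640) or foreskin fibroblasts (DMEM), 10% FCS, 37 °C, were compound-treated. Supernatants were pooled with PBS-washed, trypsinised cells, then lysed in hypotonic 0.1% sodium citrate / 0.1% Triton X-100 with 50 µg/mL propidium iodide. Flow cytometry scored the sub-diploid nuclear fraction as apoptotic, relative to untreated controls. Means of three independent experiments.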

PANC-1 [2] = assay: Induction of apoptosis in human PANC1 cells assessed as sub-diploid DNA content at 1 uM after 120 hrs by FACS relative to control; assay type: functional; method in brief: as §1
HT-29 [3] = assay: Induction of apoptosis in human HT-29 cells assessed as sub-diploid DNA content at 1 uM after 120 hrs by FACS relative to control; assay type: functional; method in brief: as §1
HFF = assay: Induction of apoptosis in HFF cells assessed as sub-diploid DNA content at 1 uM after 120 hrs by FACS relative to control; assay type: cell-based; details: human; method in brief: as §1
PANC-1 [4] = assay: Cytotoxicity against human PANC1 cells assessed as viable cells at 1 uM after 120 hrs by trypan blue exclusion assay relative to control; assay type: functional; details: PANC-1, 120 h, read-out: Activity
Method in brief: (§2)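 Panc-1 and HT-29 cells were grown in RPMI-1640, and foreskin fibroblasts in DMEM, each with 10% FCS plus penicillin/streptomycin at 37 °C and 5% CO2. Cells were exposed to compound (0.01–10 µM range) for up to 120 h, harvested and stained with Trypan blue. Unstained cells were counted in a Neubauer chamber relative to untreated controls (100%). Means of three independent experiments ± SD.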

HT-29 [5] = assay: Cytotoxicity against human HT-29 cells assessed as viable cells at 1 uM after 120 hrs by trypan blue exclusion assay relative to control; assay type: functional; details: HT-29, 120 h, read-out: Activity; method in brief: as §2
[6] = Cytotoxicity against HFF cells assessed as viable cells at 1 uM after 120 hrs by trypan blue exclusion assay relative to control; assay type: cell-based; details: human, read-out: Activity; method in brief: as §2
PANC-1 [7] = assay: Induction of apoptosis in human PANC1 cells assessed as sub-diploid DNA content at 1 uM after 96 hrs by FACS relative to control; assay type: functional; method in brief: as §1
PANC-1 [8] = assay: Cytotoxicity against human PANC1 cells up to 10 uM by trypan blue exclusion assay; assay type: functional, cell-based
Method in brief: (§3)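 Cells grown in RPMI-1640 with 10% FCS, penicillin and streptomycin at 37 °C, 5% CO2. Exposed to 0.01–10 µM for up to 120 h (24–120 h time course). Harvested, stained with Trypan blue, and unstained cells counted in a Neubauer chamber. Counts expressed relative to untreated controls (100%). Means of three independent experiments.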

HT-29 [9] = assay: Cytotoxicity against human HT-29 cells up to 10 uM by trypan blue exclusion assay; assay type: functional, cell-based; method in brief: as §3
[10] = Cytotoxicity against HFF cells assessed as viable cells at 1 uM after 48 hrs by trypan blue exclusion assay relative to control; assay type: cell-based; details: human, read-out: Activity; method in brief: as §2
MCF7 = assay: Antiproliferative activity against human MCF7 cells at 1 to 10 uM after 24 to 48 hrs by MTT assay; assay type: functional
MDA-MB-231 = assay: Antiproliferative activity against human MDA-MB-231 cells at 1 to 10 uM after 24 to 48 hrs by MTT assay; assay type: functional
PANC-1 [11] = assay: Cytotoxicity against human PANC1 cells assessed as viable cells at 1 uM after 48 hrs by trypan blue exclusion assay relative to control; assay type: functional; details: PANC-1, 48 h, read-out: Activity; method in brief: as §2
HT-29 [12] = assay: Cytotoxicity against human HT-29 cells assessed as viable cells at 1 uM after 48 hrs by trypan blue exclusion assay relative to control; assay type: functional; details: HT-29, 48 h, read-out: Activity; method in brief: as §2
PANC-1 [13] = assay: Induction of apoptosis in human PANC1 cells assessed as sub-diploid DNA content at 0.1 uM by FACS; assay type: functional, cell-based; method in brief: as §1

Row | SMILES | Activity (HT-29 [1]) | Activity (PANC-1 [2]) | Activity (HT-29 [3]) | Activity (HFF) | viability at 1 µM (PANC-1 [4]) | viability at 1 µM (HT-29 [5]) | viability at 120 h, 1 µM [6] | Activity (PANC-1 [7]) | Activity (PANC-1 [8]) | Activity (HT-29 [9]) | viability at 48 h, 1 µM [10] | Activity (MCF7) | Activity (MDA-MB-231) | viability at 1 µM (PANC-1 [11]) | viability at 1 µM (HT-29 [12]) | Activity (PANC-1 [13])
1 | CC1=C2C(=CC(C)(C)[C@@H]2OC(=O)CCCc2ccc(N(CCCl)CCCl)cc2)C(=O)[C@](C)(O)C12CC2 | <10% | 36.8% | 6% | 9.5% | 20% | 42.7% | 47.5% | <10% |  |  |  |  |  |  |  | 
2 | CC1=C2C(=CC(C)(C)[C@@H]2OC(=O)c2ccc(-c3ccc(C(=O)O[C@@H]4C5=C(C)C6(CC6)[C@@](C)(O)C(=O)C5=CC4(C)C)cn3)nc2)C(=O)[C@](C)(O)C12CC2 |  |  |  | 14.3% |  |  | 47.8% |  | Active | Active | 62% |  |  |  |  | 
3 | CC1=C(CO)C2=C(C)C3(CC3)[C@@](C)(O)C(=O)C2=C1 [IROFULVEN] |  |  |  |  |  |  |  |  |  |  |  | 70% | 70% |  |  | 
4 | CC1=C2C(=CC(C)(C)[C@@H]2OC(=O)C2C3CCC(O3)C2C(=O)O[C@@H]2C3=C(C)C4(CC4)[C@@](C)(O)C(=O)C3=CC2(C)C)C(=O)[C@](C)(O)C12CC2 (stereo partly drawn) [BIS(ILLUDINYL M) ENDOTHALLATE] |  | 74% | 52.9% | 33.1% | 6.4% | 3% | 49.3% |  | Active | Active |  |  |  | 33% | 26% | 
5 | CC/C=C\C/C=C\C/C=C\C/C=C\C/C=C\C/C=C\CCC(=O)O[C@@H]1C2=C(C)C3(CC3)[C@@](C)(O)C(=O)C2=CC1(C)C [DOCOSAHEXAENOYL ILLUDIN M] | <10% | 2.6% | 1.9% | 4.4% | 103% | 111% | 80% | <10% |  |  |  |  |  |  |  | 
6 | CC1=C2C(=CC(C)(C)[C@@H]2O)C(=O)[C@](C)(O)C12CC2 [ILLUDIN M] |  | 86% | 47.9% | 88.9% | 12.3% | 3.8% | 28.1% |  |  |  | 39% |  |  | 42% | 26% | Active
